Assay results gathered from unrelated publications.
D14: D14 (Arabidopsis thaliana, UniProt Q9SQR3)
AMY2: Pancreatic alpha-amylase (AMY2, Sus scrofa, UniProt P00690)
EIF2AK3: Eukaryotic translation initiation factor 2-alpha kinase 3 (EIF2AK3, Homo sapiens, UniProt Q9NZJ5)

The ΔTm of CC1=C(/C=C/C(C)=C/C=O)C(C)(C)CCC1 is reported as 0 °C (D14; thermal stability, DSF; 1 µM).
COc1ccc2oc(-c3ccc4nc(N)oc4c3)c/c(=N\c3ccccc3NC(=O)CCN)c2c1 gave a remaining binding of 110% (Receptor-interacting serine/threonine-protein kinase 1 (RIPK1, Homo sapiens, UniProt Q13546); binding; 1 µM).
The remaining binding of CCCCC(=O)Nc1ccc(-c2ccc3ncn(CCC)c(=O)c3c2)cn1 is reported as 84% (Ephrin type-A receptor 5 (EPHA5, Homo sapiens, UniProt P54756); binding, competition with immobilised ligand; 0.5 µM).
For NC/C(=C\F)COc1cccc(Cn2c(=S)[nH]c(=O)c3[nH]cnc32)c1, the inhibition was under 50% (Muscarinic acetylcholine receptor M2 (CHRM2, Homo sapiens, UniProt P08172); ligand displacement, radioligand; 10 µM).
For O=c1c(O)c(-c2ccc(O)cc2O)oc2cc(O)cc(O)c12, the inhibition was 55.1% (AMY2; enzyme activity, inhibitor; 50 µM, 30 min).
CC1=CC(O/C=C2/C(=O)OC3c4ccccc4CC23)OC1=O (racemic) gave a ΔTm of -0.035 °C (D14; thermal stability, DSF; 1 µM).
The remaining binding of Cc1cc(S(=O)(=O)N[C@H]2CC[C@H](CN3CCN(c4ccc(C5CCC(=O)NC5=O)cc4F)CC3)CC2)ccc1Nc1ncc(C(F)(F)F)c(N2CCC[C@](C)(O)C2)n1 (stereo partly shown) is reported as 75% (Cyclin-dependent kinase 4, with cyclin D1 (CDK4, Homo sapiens, UniProt P11802); binding, competition with immobilised ligand; 1 µM).
O=c1cc(-c2ccc(O)cc2)oc2cc(O)cc(O)c12 has an inhibition of 87.5% (AMY2; enzyme activity, inhibitor; 50 µM).
For C#Cc1cc(-c2cc(Nc3nc(N[C@@H](C)c4ccc(F)cn4)ncc3Cl)n[nH]2)ccc1C=O, the inhibition was 16.5% (EIF2AK3; enzyme activity, inhibitor; 0.2 µM).
For O=c1cc(-c2ccccc2)oc2cc(O)cc(O)c12, the inhibition was 22.3% (AMY2; enzyme activity, inhibitor; 50 µM, 30 min).
For C1=C/COCc2cc(ccc2OCCN2CCCC2)Nc2nccc(n2)-c2cccc(c2)COC/1, the remaining binding was 40% (Serine/threonine-protein kinase Nek7 (NEK7, Homo sapiens, UniProt Q8TDX7); binding; 0.1 µM).
O=c1cc(-c2ccc(O)cc2)oc2c(Br)c(O)c(Br)c(O)c12 has an inhibition of 68.2% (AMY2; enzyme activity, inhibitor; 50 µM, 30 min).
For CC1=C(/C=C/C(C)=C/C=O)C(C)(C)C[C@H](O)C1, the ΔTm was 0.28 °C (D14; thermal stability, DSF; 1 µM).
With Cc1cc(O)c(-c2ccc([C@@H](C)CN(C)C)cc2)c2c1[nH]c(=O)c1sccc12 the inhibition was -7.06% (EIF2AK3; enzyme activity, inhibitor; 0.1 µM).
The inhibition of COc1ccc([C@@H]2CC(=O)c3c(O)cc(O)cc3O2)cc1O is reported as 30.3% (AMY2; enzyme activity, inhibitor; 50 µM, 30 min).
With CC(=O)/C=C/C=C(C)/C=C/C1=C(C)CC(O)CC1(C)C (stereo in doubt) the ΔTm was 4.65 °C (D14; thermal stability; 20 µM).
